RGS4 act: potentiators or activators of RGS4 | AID 463111 | B-score at 10 µM | HEK293 M3R/inducible RGS4, carbachol calcium flux Fluo4; hits give low values | hit rate 0.92% among 310,000;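 active = B-score of the integrated calcium signal more than 4 SD below the library mean, with starting fluorescence not abnormally high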;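 also: negative B-score means reduced calcium response which marks RGS4 activation or potentiation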
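System: HEK293 FlpIn-TREx cells, stable M3R, doxycycline-inducible RGS4. Timing: overnight RGS4 induction, 30 min dye load 37 °C, 20 min compound RT. Also added: carbachol, ECmax concentration. Measured by: Fluo4 fluorescence kinetic imaging of calcium. Evaluation: integrated calcium ratio converted to B score.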
MrgX1 ag: human MrgX1 receptor agonism, primary screen; Q96LB2; MrgX1-HEK293 cells, Fluo-4 calcium fluorescence, agonist mode; hits give high values; B-score at 10 µM; hit rate 0.44% among 310,000;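 active = calcium response B-score plate-corrected fluorescence ratio at least 3 library SD, with starting fluorescence B-score inside 5 SD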
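Material: MrgX1-expressing HEK293 cells / Dosing: compound as first of three additions / Incubation: overnight seeding, then 1 h dark dye loading / Signal: Fluo-4 NW calcium fluorescence / Evaluation: B-scored fluorescence response ratio / Benchmarks: positive and negative control wells on each plate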
MrgX1 antagonist: human MrgX1 receptor antagonism, primary screen | B-score at 10 µM | MRGX1-HEK293 calcium flux, Fluo-4, BAM8-22 antagonism; hits give low values | hit rate 1.3% among 310,000 | Q96LB2;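 active = calcium-response B-score plate-corrected more than 3 library SD below zero, starting fluorescence within 5 deviations, no agonist response on first addition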;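 also: peak minus trough fluorescence over baseline after final BAM8-22 challenge near maximal dose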
RGS4 inh: inhibitors of human RGS4 | P49798 | HEK293 M3R/RGS4 inducible, Fluo-4 calcium flux; hits give high values; triggered by carbachol at its EC20 | B-score at 10 µM | hit rate 0.45% among 310,000;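 active = B-score, a plate-corrected calcium signal, over three deviations above library mean, with baseline fluorescence within five deviations of library mean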;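 also: RGS4 expression induced by doxycycline in cells with stable M3 receptor; B-score is computed from the integrated fluorescence ratio over baseline after carbachol; higher B-score means a larger calcium signal and so more RGS4 inhibition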
Target sequence (P49798 whole entry, looked up): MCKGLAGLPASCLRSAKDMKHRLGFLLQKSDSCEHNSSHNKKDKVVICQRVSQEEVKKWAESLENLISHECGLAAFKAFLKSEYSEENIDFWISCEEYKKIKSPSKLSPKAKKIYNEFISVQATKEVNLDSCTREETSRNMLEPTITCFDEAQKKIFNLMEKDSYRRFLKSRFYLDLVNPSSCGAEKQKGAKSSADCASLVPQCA
MrgX1 PAM: allosterically activates human MrgX1 receptor signaling | Q96LB2 | MrgX1-HEK293, Fluo-4 calcium flux, FDSS; hits give high values | hit rate 0.63% among 310,000 | AID 588675 | B-score at 10 µM;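 active = plate-corrected calcium response at least 3 library SD above typical, normal starting fluorescence, not activating the receptor alone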;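 also: compound read alongside a low EC10 to EC30 dose of BAM8-22 agonist; peak minus trough fluorescence over baseline measured at the second addition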
* = called active by the depositor. Only some compounds are listed: those with a hit (about 3.5% of all), similar ones and a draw of the others.

Results for O=C(O)CSc1nnnn1-c1ccccc1 ?
RGS4 act: inactive; MrgX1 ag: inactive; MrgX1 antagonist: inactive; RGS4 inh: inactive; MrgX1 PAM: inactive

Results for Cc1ccc(C)c(NC(=O)C(c2ccccc2)N2CCOCC2)c1 (stereo not drawn) ?
RGS4 act: inactive; MrgX1 ag: inactive; MrgX1 antagonist: inactive; RGS4 inh: inactive; MrgX1 PAM: inactive

Results for COc1ccc(-c2oc3ccccc3c2C(=O)OCc2ccccc2)cc1 ?
RGS4 act: inactive; MrgX1 ag: inactive; MrgX1 antagonist: inactive; RGS4 inh: inactive; MrgX1 PAM: 8.1*

How did Cc1ccc(CSCc2ccc(C(=O)NCCCN3CCOCC3)o2)cc1 do in these assays?
RGS4 act: inactive; MrgX1 ag: inactive; MrgX1 antagonist: inactive; RGS4 inh: inactive; MrgX1 PAM: 6.7*

What do the screens show for `C/C(=N\N=C(N)N)c1ccc(Cl)c(Cl)c1`?
RGS4 act: inactive; MrgX1 ag: inactive; MrgX1 antagonist: inactive; RGS4 inh: inactive; MrgX1 PAM: 14*

What do the screens show for `COc1ccccc1C(=O)NCCNc1ccc([N+](=O)[O-])cc1Cl`?
RGS4 act: inactive; MrgX1 ag: inactive; MrgX1 antagonist: inactive; RGS4 inh: inactive; MrgX1 PAM: inactive

What do the screens show for `Cc1cnc(NC(=O)CSc2nc3ccccc3s2)s1`?
RGS4 act: inactive; MrgX1 ag: inactive; MrgX1 antagonist: inactive; RGS4 inh: inactive; MrgX1 PAM: inactive

Results for COc1ccc(-n2c(SCC(N)=O)nc3nc4c(cc3c2=O)COC(C)(C)C4)cc1 ?
RGS4 act: inactive; MrgX1 ag: inactive; MrgX1 antagonist: inactive; RGS4 inh: inactive; MrgX1 PAM: inactive

How did CCCN1C2CCCC1CC(NC(=O)Nc1cccc(C(C)=O)c1)C2 (stereo not drawn) do in these assays?
RGS4 act: inactive; MrgX1 ag: inactive; MrgX1 antagonist: inactive; RGS4 inh: inactive; MrgX1 PAM: inactive

Results for Cc1ccc(C(=O)N/N=C\c2sccc2C)cn1 ?
RGS4 act: inactive; MrgX1 ag: inactive; MrgX1 antagonist: -7.8*; RGS4 inh: inactive; MrgX1 PAM: inactive

Results for C/C(=N\NC(=O)c1cccc(Cl)c1)C1C(=O)c2ccccc2C1=O ?
RGS4 act: inactive; MrgX1 ag: inactive; MrgX1 antagonist: inactive; RGS4 inh: inactive; MrgX1 PAM: 18*

What do the screens show for `O=C1CSC(=Nc2ccccc2[N+](=O)[O-])N1`?
RGS4 act: inactive; MrgX1 ag: inactive; MrgX1 antagonist: -4.6*; RGS4 inh: inactive; MrgX1 PAM: inactive

How did COc1ccc(OC)c(Nc2nc(N(C)c3ccccc3)nc(N)c2[N+](=O)[O-])c1 do in these assays?
RGS4 act: -8.1*; MrgX1 ag: inactive; MrgX1 antagonist: inactive; RGS4 inh: inactive; MrgX1 PAM: inactive

Results for O=C(O)c1ccc(-c2nc(-c3ccc(Cl)cc3Cl)cs2)cc1 ?
RGS4 act: inactive; MrgX1 ag: inactive; MrgX1 antagonist: inactive; RGS4 inh: inactive; MrgX1 PAM: inactive

What do the screens show for `CCOc1cc(/C=C2/NC(=O)NC2=O)cc([N+](=O)[O-])c1O`?
RGS4 act: inactive; MrgX1 ag: inactive; MrgX1 antagonist: -7.7*; RGS4 inh: inactive; MrgX1 PAM: inactive

Results for COc1cccc(C(=O)Nc2cccc(-c3ccc(N4CCOCC4)nn3)c2)c1OC ?
RGS4 act: -7.5*; MrgX1 ag: inactive; MrgX1 antagonist: inactive; RGS4 inh: inactive; MrgX1 PAM: inactive

What do the screens show for `CC1(C)N=C(SCC(=O)Nc2ccc(Cl)cc2)C(c2ccccc2)=N1`?
RGS4 act: inactive; MrgX1 ag: inactive; MrgX1 antagonist: inactive; RGS4 inh: inactive; MrgX1 PAM: inactive

What do the screens show for `COc1ccc(CCNc2ccc(C(CC(N)=O)NC(=O)c3cc(OC)ccc3OC)cc2[N+](=O)[O-])cc1` (stereo not drawn)?
RGS4 act: inactive; MrgX1 ag: inactive; MrgX1 antagonist: -5*; RGS4 inh: inactive; MrgX1 PAM: inactive

What do the screens show for `N#C/C(=C/c1ccc(N2CCOCC2)o1)c1ccc(Br)cc1`?
RGS4 act: inactive; MrgX1 ag: 39*; MrgX1 antagonist: inactive; RGS4 inh: inactive; MrgX1 PAM: inactive

How did CN1/C(=C\C=Nc2ccc3ccccc3c2)C(C)(C)c2ccccc21 do in these assays?
MrgX1 ag: 83*; MrgX1 antagonist: inactive; MrgX1 PAM: inactive

Source: PubChem
